# Screening data from PubChem.
# hERG rescue – hERG rescue from dofetilide block, primary screen, cell-based, CHO-hERG, FluxOR thallium flux, dofetilide IC70 | activation (rescue from dofetilide block), less the hit threshold, % at 10 µM | Voltage-gated inwardly rectifying potassium channel KCNH2 (Homo sapiens), Q12809 | AID 1511, 2009 | 0.51% of 310,000 active | dofetilide IC70 present;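 active = activation above the mean of controls blocked by dofetilide plus 5 SD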;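 also: thallium influx through hERG after potassium depolarization seen as dye fluorescence rise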
# Target sequence (Q12809 whole entry, looked up): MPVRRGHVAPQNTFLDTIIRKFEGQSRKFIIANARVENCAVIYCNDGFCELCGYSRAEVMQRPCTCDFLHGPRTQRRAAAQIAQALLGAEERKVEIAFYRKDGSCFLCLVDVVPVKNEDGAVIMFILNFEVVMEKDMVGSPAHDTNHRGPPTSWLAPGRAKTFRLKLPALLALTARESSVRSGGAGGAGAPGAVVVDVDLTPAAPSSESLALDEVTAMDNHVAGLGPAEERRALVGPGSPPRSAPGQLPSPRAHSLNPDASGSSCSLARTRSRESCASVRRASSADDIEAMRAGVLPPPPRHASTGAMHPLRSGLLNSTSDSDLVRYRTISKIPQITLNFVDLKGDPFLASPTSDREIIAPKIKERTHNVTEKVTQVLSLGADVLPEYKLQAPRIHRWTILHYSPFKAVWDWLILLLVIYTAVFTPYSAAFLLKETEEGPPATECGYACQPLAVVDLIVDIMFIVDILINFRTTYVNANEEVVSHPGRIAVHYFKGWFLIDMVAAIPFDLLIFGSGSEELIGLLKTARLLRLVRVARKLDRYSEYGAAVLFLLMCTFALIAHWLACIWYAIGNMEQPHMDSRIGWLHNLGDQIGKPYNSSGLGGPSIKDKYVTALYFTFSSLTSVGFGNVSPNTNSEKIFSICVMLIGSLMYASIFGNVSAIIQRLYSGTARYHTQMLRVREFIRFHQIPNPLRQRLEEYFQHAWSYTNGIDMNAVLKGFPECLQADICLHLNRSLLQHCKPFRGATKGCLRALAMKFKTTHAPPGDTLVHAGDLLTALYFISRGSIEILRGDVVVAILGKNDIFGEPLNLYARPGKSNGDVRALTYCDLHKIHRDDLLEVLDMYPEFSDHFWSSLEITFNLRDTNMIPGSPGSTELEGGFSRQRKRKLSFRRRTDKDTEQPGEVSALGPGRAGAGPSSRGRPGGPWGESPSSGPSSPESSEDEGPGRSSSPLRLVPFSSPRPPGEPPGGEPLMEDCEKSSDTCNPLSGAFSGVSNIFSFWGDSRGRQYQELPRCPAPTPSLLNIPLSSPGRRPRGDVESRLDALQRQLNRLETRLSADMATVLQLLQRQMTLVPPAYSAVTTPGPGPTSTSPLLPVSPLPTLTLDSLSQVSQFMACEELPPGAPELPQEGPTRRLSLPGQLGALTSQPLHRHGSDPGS
# KCNQ1 inh – inhibitors of human KCNQ1 channel, primary screen, cell-based, thallium flux, high-throughput; Potassium voltage-gated channel subfamily KQT member 1 (Homo sapiens), P51787; CHO-K1 KCNQ1, FluxOR thallium flux fluorescence; active compounds read high; B-score at 10 µM; 1.3% of 310,000 active; AID 2642, 2010;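 active = compounds whose thallium flux B-score, printed positive for inhibition, exceeds three library SD while starting fluorescence stays within three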;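 also: channel opened by potassium depolarization with thallium stimulus after 20 min compound exposure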
# KCNK3 inh – human KCNK3 channel inhibitors, primary screen, CHO cells, FluxOR thallium flux, B-score. 0.84% of 340,000 active. Potassium channel subfamily K member 3 (Homo sapiens), O14649. B-score at 10 µM. FluxOR fluorescence; active compounds read low;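 active = B-score under library mean minus 4 SD, starting fluorescence ratio at most library mean plus 5 SD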;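 also: more negative B-score means stronger inhibition of thallium flux through KCNK3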
# KCNQ1 pot – potentiators or activators of KCNQ1 channel, primary screen, cell-based, thallium flux, high-throughput. Potassium voltage-gated channel subfamily KQT member 1 (Homo sapiens), P51787. CHO-K1 KCNQ1, thallium flux FluxOR fluorescence; active compounds read high. 0.35% of 310,000 active. AID 2648, 2010. B-score at 10 µM;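 active = fluorescence ratio B-score, a plate-corrected score, at least three library SD, with initial intensity B-score within 5 SD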
#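 Doses: Single concentration per compound, DMSO matched to controls | Test system: KCNQ1-transfected CHO-K1 cells | Timing: 90 min dye loading and 20 min compound exposure, both at room temperature | Measured by: Kinetic FluxOR thallium fluorescence, 10-s 1-Hz baseline, 110-s post-stimulus read | Medium: Assay buffer with matched DMSO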
# Kir21 block – inhibitors of mouse Kir2.1 inward-rectifier potassium channel; HEK293-Kir2.1, FluxOR thallium flux fluorescence; active compounds read low; Inward rectifier potassium channel 2 (Mus musculus), P35561; AID 1672, 2009; B-score at 10 µM; 0.85% of 310,000 active;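 active = fluorescence ratio B-score at or below minus 3 SD of library scores, with starting-brightness B-score within 2 SD, cut at about -4.2 in these data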;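 also: channel flux triggered by added potassium and thallium sulfate stimulus; B-score of peak minus minimum fluorescence over baseline after thallium stimulus; more negative B-score means stronger Kir2.1 block with less thallium influx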
# KCNK9 inh – KCNK9 potassium channel inhibitors, primary screen, HEK293 cells, thallium flux. FluxOR thallium flux fluorescence; active compounds read low. AID 488922, 2010. Potassium channel subfamily K member 9 (Homo sapiens), Q9NPC2. B-score at 10 µM. 1.2% of 310,000 active;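 active = ratio B-score over 3 SD below the library mean, with starting fluorescence within 5 SD of its mean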;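 also: negative B-score means less thallium flux so channel inhibition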
# KCNK9 inh conf – KCNK9 potassium channel inhibitors, confirmation, HEK293 cells, thallium flux, duplicate; shares compounds with KCNK9 inh; FluxOR thallium flux fluorescence; inhibition, % at 10 µM; 43% of 4,900 active;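 active = thallium signal inhibited by more than 5 SD of the compound-free buffer control wells, on both duplicate plates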;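 also: 0% = assay buffer control wells without compound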
# Kir21 sel – mouse Kir2.1 channel inhibition, confirmation, selectivity assay for KCNK9 modulator project, cell-based, HEK293, thallium flux. inhibition, % at 10 µM. shares compounds with KCNK9 inh. AID 492993, 2010. 4% of 4,900 active. Kir2.1 cells, FluxOR thallium flux fluorescence;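 active = thallium signal drop more than 5 SD beyond the mean of the no-compound control wells, seen in both duplicate plates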;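 also: signal is fluorescence rise after thallium addition divided by baseline fluorescence; plate controls were assay buffer only for no effect and full block by chlorpromazine control for full effect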
# KCNK9 uninduced – thallium flux in non-induced HEK293 cells, confirmation, counter-screen for KCNK9 inhibitor project, cell-based, second counter screen, non-induced KCNK9-HEK293. inhibition, % at 10 µM. shares compounds with KCNK9 inh. AID 492997, 2010. FluxOR thallium flux. 40% of 4,900 active;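 active = thallium signal drop beyond 5 SD of the untreated control mean, on both duplicate plates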;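 also: plate controls were buffer only IC0 wells for no effect and SID17386958 at its maximal inhibitory level for full effect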
# * = called active by the depositor; i = inactive; . = not tested or not shown. The list is not random: actives were taken first. Their share in the collection is about 3.7%.
SMILES,hERG rescue,KCNQ1 inh,KCNK3 inh,KCNQ1 pot,Kir21 block,KCNK9 inh,KCNK9 inh conf,Kir21 sel,KCNK9 uninduced
COCC1CCN(Cc2nc(-c3ccc(OC)cc3)no2)CC1,-5.9,i,i,i,-1,i,.,.,.
CCC(C(=O)O)n1cnc2scc(-c3ccc(C)c(C)c3)c2c1=O (centres undefined),-0.9,i,i,i,1.57,i,.,.,.
Cc1ccc(CNC(=O)C2CCCN2S(=O)(=O)c2ccc(Cl)cc2)cc1 (centres undefined),-11.8,i,i,i,2.19,i,.,.,.
C(=N\NC(=Nc1ccccc1)c1ccccn1)/c1ccccn1,-3.3,i,i,i,1.01,i,.,.,.
CC1=NN(c2ccccc2)C(=O)/C1=C\C=C1\N(C)c2ccccc2C1(C)C,-11.1,i,i,i,0.49,-9.13*,i,i,i
COc1ccccc1-c1nc(C#N)c(N2CCN(c3ccccc3)CC2)o1,-8.4,i,i,i,1.89,-11.5*,44.0%*,i,i
COc1ccc(-c2csc(=NCCO)n2-c2ccccc2)cc1,-10.0,i,i,i,2.42,i,.,.,.
O=C(C1=C[C@@H](c2ccc(Br)cc2)C[C@@H](OCCCCO)O1)N1CCN(Cc2ccc3c(c2)OCO3)CC1,-11.4,i,i,i,0.03,i,.,.,.
Cc1ccccc1C(=O)c1cccn1CC(=O)NCCCN1CCCCC1,-3.5,i,i,i,0.2,i,.,.,.
CC(C)Oc1cccc(C(=O)C2CCCN(Cc3cnc(N4CCCC4)s3)C2)c1 (centres undefined),-3.8,i,i,i,-0.03,i,i,i,i
Cc1cccc(NC(=O)C2(c3ccc([N+](=O)[O-])cc3)CCCC2)c1,-8.4,6*,i,i,-2.6,i,i,i,i
BrC(=C\c1ccccc1)/C=N/N1CCN(Cc2ccccc2)CC1,-6.6,i,i,i,-0.19,i,.,.,.
O=C(Nc1cccc(Cl)c1N1CCCC1)c1ccco1,-8.2,i,i,i,0,-9.93*,i,i,29.0%*
O=C(Nc1c(Cl)cccc1Cl)c1ccc(-c2ccccc2)cc1,-0.6,i,i,i,-1.29,-8.46*,33.5%*,i,i
Cc1cc(C)cc(CC(Cc2nc3ccccc3[nH]2)c2nc3ccccc3[nH]2)c1 (centres undefined),-7.8,12*,i,i,-0.61,-8.1*,29.0%*,i,37.0%*
Cc1cc2c(cc1S(=O)(=O)CCC(=O)N(C)C1CCCCC1)OCC(=O)N2,-8.3,i,i,i,1.64,i,.,.,.
O=C(Oc1ccc2[nH]cc(CCN3C(=O)c4ccccc4C3=O)c2c1)c1ccco1,-11.9,i,i,i,-1.55,-10.6*,26.0%*,i,i
Cc1cccc2c(=O)c(C(=O)NCCc3ccccc3)c[nH]c12,-8.3,i,i,i,1,i,.,.,.
N#Cc1nc(Cc2ccccc2)oc1N1CCN(c2cccc(Cl)c2)CC1,-8.8,i,i,i,0.32,-10.8*,38.0%*,i,i
CCOC(=O)c1cc2c(c(-c3ccccc3)n1)[C@@H](CCO)N(S(=O)(=O)C(C)(C)C)C2,.,.,i,.,.,.,.,.,.
CCN(c1ccccc1)S(=O)(=O)c1cc([N+](=O)[O-])ccc1N,-8.3,i,i,i,-6.98*,-10.6*,41.0%*,31.0%*,33.0%*
C=C(Br)CN1[C@@H](Cc2ccccc2)[C@H](O)[C@@]23C=C[C@@H](C[C@@H]2S1(=O)=O)O3,.,.,i,.,.,.,.,.,.
COc1ccc(NC(=O)COC(=O)c2ccccc2SCC(=O)N2CCCC2)cc1,-10.4,i,i,i,-0.02,i,.,.,.
Cc1cc(OCc2cccc(Cl)c2)c(C)cc1CN1CCOCC1,-18.3,i,i,i,-1.39,-13.8*,51.5%*,i,32.0%*
O=c1oc2ccccc2cc1-c1csc(NN=C2CCCCC2)n1,-7.4,i,i,i,0.09,i,i,i,i
SMILES,hERG rescue,KCNQ1 inh,KCNK3 inh,KCNQ1 pot,Kir21 block,KCNK9 inh,KCNK9 inh conf,Kir21 sel,KCNK9 uninduced
CCOc1ccc(-n2cc(-c3ccccc3)c3c(=O)[nH]cnc32)cc1,-9.2,i,i,i,1.73,i,.,.,.
CN1C(=O)c2cccc3c(Cl)ccc(c23)C1=O,-9.4,i,i,i,-1.39,i,.,.,.
COC(=O)C1=C(C)N(Cc2ccccc2)C(=NCC2CC2)N[C@H]1c1ccccc1,.,.,i,.,.,.,.,.,.
O=C(NCCc1ccccc1)c1ccc2c(c1)OCCO2,-3.9,i,i,i,0.87,i,i,i,i
CCCCOC(=O)CSC(=S)N(C)Cc1cccs1,-9.6,i,i,i,-0.05,i,i,i,i
COc1ccc(OC)c(NC(=O)CSCc2cnn(-c3ccccc3)c2-n2cccc2)c1,-10.9,i,i,i,-4.26*,i,i,i,29.0%*
CN(CC(=O)NC1CCCCCCC1)S(=O)(=O)c1cccc2cccnc12,-6.3,i,i,i,0.03,i,i,i,i
COC(=O)c1cc(-c2ccc3c(c2)OCO3)nc2ccccc12,-3.7,i,i,i,1.04,i,.,.,.
CC(/C=N\N1CCN(Cc2ccc(C)cc2)CC1)=C\c1ccccc1,-5.3,i,i,i,0.81,i,i,i,i
CS(=O)(=O)N(CC(=O)N1CCN(c2ccccc2)CC1)c1ccc(Cl)c(C(F)(F)F)c1,-6.8,i,i,i,1.6,i,i,i,i
CCCCCCc1cc2cc(-c3nnc(-c4ccccc4O)o3)c(=O)oc2cc1O,4.3,i,i,i,-1.88,i,.,.,.
COc1ccc(S(=O)(=O)Nc2cccc3c2O[C@H](CN(C)C(=O)Nc2ccccc2)[C@@H](C)CN([C@H](C)CO)C3=O)cc1,.,.,i,.,.,.,.,.,.
COc1ccc(-c2noc(CN3CCC(Cc4ccccc4)CC3)n2)cc1,-10.4,i,i,i,0.63,i,i,i,i
Cc1cccn2c(=O)c3cc(C#N)c(=NC(=O)c4ccco4)n(Cc4ccco4)c3nc12,-3.5,i,i,i,-0.3,i,.,.,.
N#Cc1nc(Cc2cccc3ccccc23)oc1N1CCOCC1,-11.7,i,i,i,1.2,i,.,.,.
